pIC50: −log10 of the molar value. ≈ marks a conversion by molar mass, not a printed value.
Assays:
[1] = target: Phosphatidylinositol 4,5-bisphosphate 3-kinase catalytic subunit alpha isoform (Homo sapiens, UniProt P42336); experiment: Inhibition of human recombinant His6-tagged PI3K p110alpha expressed in baculovirus infected cells using DiC8-PI(4,5)P2 as substrate after 20 mins by AlphaScreen assay
[2] = Lipophilicity, log D of the compound at pH 7.4 by HPLC analysis; assay type: physicochemical; settings: buffer
Outline: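 LogD measured at pH 7.4 by HPLC.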

Canis familiaris = experiment: Antithrombotic activity in Beagle dog assessed as concentration required to increase bleeding time by 2 fold at 15.8 to 591.8 ug/kg, iv administered as bolus infusion for 1 min followed by 8.7 to 378.7 ug/kg/min, iv administered as continuous infusion for 29 mins measured up to 15 mins; assay type: functional, Canis lupus familiaris
Outline: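 Anaesthetized, intubated, ventilated beagles (N = 2). Femoral artery intima damaged and flow reduced to give cyclic flow reductions. Control period vehicle iv (30% cyclodextrin). Then 5 ascending 30-min periods, each a bolus over 1 min plus continuous infusion for 29 min. Tongue incision bleeding time from 15 min, capped at 15 min. Blood at 20 min for ex vivo aggregation and plasma level. EC50 fitted sigmoidally; EC_BT:2 from an exponential fit.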

[3] = Solubility of the compound in HBSS buffer at pH 7.4 by LC-MS analysis; assay type: physicochemical
[4] = target: Voltage-gated inwardly rectifying potassium channel KCNH2 (Homo sapiens, UniProt Q12809); experiment: Inhibition of human ERG expressed in CHO cells at 31.6 uM by patch clamp assay; assay type: cell-based
Sequence of Voltage-gated inwardly rectifying potassium channel KCNH2 (Q12809 whole entry, canonical isoform): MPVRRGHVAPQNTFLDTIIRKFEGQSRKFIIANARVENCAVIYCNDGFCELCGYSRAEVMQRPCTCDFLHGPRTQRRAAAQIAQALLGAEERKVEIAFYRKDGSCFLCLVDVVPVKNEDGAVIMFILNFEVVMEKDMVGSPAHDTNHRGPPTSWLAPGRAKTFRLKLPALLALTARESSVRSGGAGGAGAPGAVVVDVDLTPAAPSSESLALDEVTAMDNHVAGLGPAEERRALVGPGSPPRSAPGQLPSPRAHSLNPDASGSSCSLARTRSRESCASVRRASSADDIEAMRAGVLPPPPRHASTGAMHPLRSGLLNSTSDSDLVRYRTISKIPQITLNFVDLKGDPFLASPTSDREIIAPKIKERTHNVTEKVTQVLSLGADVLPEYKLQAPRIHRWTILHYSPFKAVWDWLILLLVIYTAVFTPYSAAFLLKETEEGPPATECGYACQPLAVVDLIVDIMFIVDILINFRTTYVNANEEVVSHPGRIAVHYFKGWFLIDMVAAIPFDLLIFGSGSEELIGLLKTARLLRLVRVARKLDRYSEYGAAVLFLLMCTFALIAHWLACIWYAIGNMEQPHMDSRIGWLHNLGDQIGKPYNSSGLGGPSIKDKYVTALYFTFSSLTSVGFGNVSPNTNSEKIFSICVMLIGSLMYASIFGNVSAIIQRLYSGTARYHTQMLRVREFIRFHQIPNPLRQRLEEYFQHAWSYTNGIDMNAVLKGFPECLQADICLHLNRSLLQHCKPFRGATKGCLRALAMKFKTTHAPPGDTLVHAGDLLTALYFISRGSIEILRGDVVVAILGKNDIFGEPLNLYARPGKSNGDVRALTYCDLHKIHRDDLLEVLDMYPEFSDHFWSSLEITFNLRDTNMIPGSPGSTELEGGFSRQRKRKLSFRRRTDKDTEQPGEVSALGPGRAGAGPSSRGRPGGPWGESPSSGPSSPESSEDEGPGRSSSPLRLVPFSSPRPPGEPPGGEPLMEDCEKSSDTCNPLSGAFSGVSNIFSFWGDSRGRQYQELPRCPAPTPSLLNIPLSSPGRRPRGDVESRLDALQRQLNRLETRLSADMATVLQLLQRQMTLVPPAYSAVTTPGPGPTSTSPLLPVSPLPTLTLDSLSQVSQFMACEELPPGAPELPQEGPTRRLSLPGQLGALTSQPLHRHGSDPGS

[5] = target: Phosphatidylinositol 4,5-bisphosphate 3-kinase catalytic subunit beta isoform (Homo sapiens, UniProt P42338); experiment: Inhibition of human recombinant His6-tagged PI3K p110beta expressed in baculovirus infected cells using DiC8-PI(4,5)P2 as substrate after 20 mins by AlphaScreen assay
Sequence of Phosphatidylinositol 4,5-bisphosphate 3-kinase catalytic subunit beta isoform (P42338 whole entry, the tested form may be a part, canonical isoform): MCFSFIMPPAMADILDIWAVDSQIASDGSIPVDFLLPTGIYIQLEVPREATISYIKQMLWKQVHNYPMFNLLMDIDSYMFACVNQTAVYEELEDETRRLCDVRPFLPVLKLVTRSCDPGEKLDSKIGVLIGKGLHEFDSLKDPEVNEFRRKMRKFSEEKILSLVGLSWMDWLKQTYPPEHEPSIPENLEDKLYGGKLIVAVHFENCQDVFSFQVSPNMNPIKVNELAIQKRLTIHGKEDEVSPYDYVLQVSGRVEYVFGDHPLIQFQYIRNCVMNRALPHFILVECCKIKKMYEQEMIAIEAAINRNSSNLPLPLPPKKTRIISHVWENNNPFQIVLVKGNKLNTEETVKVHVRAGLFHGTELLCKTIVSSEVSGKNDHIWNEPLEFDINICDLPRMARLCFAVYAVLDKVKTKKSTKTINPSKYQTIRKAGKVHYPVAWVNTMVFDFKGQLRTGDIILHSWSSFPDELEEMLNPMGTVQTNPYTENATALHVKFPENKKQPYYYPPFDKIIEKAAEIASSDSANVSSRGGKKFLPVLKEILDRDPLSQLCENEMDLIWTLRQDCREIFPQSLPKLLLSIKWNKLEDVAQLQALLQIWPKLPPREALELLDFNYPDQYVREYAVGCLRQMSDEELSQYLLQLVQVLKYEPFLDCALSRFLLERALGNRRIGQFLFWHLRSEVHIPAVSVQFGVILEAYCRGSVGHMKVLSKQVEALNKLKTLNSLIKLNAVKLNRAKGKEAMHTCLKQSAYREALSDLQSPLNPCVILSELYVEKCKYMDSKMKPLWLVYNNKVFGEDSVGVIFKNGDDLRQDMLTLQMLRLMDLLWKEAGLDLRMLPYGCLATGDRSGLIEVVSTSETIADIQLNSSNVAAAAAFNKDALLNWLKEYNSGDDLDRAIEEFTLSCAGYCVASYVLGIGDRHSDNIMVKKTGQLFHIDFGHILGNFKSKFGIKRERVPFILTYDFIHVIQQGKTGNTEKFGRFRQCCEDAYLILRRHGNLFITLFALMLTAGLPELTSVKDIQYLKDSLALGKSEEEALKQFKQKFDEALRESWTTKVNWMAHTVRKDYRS

Rattus norvegicus = experiment: Toxicity in overnight fasted Sprague-Dawley rat assessed as induction of insulin resistance at 0.2 to 1.6 ug/kg/min administered as infusion for 30 mins; settings: in vivo, iv, 0.5 h
[6] = Fraction unbound in dog plasma after 18 hrs by equilibrium dialysis method; assay type: ADME, cell-free, Canis lupus familiaris
Outline: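 Unbound plasma fraction determined by equilibrium dialysis, 18 h at 37 °C.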

[7] = target: Phosphatidylinositol 4,5-bisphosphate 3-kinase catalytic subunit gamma isoform (Homo sapiens, UniProt P48736); experiment: Inhibition of human recombinant His6-tagged PI3K […] expressed in baculovirus infected cells using DiC8-PI(4,5)P2 as substrate after 20 mins by AlphaScreen assay
Sequence of Phosphatidylinositol 4,5-bisphosphate 3-kinase catalytic subunit gamma isoform (P48736 whole entry, canonical isoform): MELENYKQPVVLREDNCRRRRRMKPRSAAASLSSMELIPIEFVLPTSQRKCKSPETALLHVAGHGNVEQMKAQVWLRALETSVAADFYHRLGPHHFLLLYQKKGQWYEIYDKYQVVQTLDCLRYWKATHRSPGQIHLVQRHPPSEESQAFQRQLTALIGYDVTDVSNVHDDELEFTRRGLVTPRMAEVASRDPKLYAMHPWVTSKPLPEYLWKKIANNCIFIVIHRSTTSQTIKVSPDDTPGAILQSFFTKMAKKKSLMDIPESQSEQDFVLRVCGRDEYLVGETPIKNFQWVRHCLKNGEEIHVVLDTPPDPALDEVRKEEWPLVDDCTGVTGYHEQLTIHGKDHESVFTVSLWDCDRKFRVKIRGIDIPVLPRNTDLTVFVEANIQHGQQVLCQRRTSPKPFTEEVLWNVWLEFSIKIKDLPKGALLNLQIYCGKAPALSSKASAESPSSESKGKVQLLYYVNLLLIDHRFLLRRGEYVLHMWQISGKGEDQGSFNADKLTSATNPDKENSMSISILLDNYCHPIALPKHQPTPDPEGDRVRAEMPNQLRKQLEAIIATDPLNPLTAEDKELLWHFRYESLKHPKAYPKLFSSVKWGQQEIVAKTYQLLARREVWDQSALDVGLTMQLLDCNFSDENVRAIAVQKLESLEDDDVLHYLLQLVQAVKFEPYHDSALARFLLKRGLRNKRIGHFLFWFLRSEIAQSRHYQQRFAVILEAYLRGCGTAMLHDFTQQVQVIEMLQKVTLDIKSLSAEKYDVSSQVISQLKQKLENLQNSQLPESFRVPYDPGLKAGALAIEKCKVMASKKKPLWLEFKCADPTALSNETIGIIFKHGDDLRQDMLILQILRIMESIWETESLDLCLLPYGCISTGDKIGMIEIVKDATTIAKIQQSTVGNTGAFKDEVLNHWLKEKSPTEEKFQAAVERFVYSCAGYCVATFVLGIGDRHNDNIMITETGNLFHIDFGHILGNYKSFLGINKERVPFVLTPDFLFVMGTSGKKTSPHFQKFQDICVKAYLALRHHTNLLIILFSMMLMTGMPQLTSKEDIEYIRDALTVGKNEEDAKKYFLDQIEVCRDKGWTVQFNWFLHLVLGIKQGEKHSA

[8] = Half life in human liver microsomes at 2 uM; assay type: ADME, Microsome
[9] = Toxicity in human adipocytes assessed as inhibition of insulin-induced glucose uptake at 3 to 40 uM; assay type: cell-based; settings: adipocyte
Homo sapiens = species: Homo sapiens; experiment: Selectivity ratio of IC50 for human PI3K p110alpha to IC50 for human PI3K p110beta
[10] = Clearance in fasted Beagle dog at 1 umol/kg, iv and 2 umol/kg, po; assay type: ADME, organism-based, Canis lupus familiaris; settings: in vivo
Outline: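 Fasted male Beagle dogs, iv and po (N = 2 per route). Parameters derived by noncompartmental analysis of plasma concentrations.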

[11] = Antiplatelet activity in human platelet rich plasma assessed as inhibition of collagen-induced platelet aggregation by light transmission aggregometry; assay type: functional
Outline: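 Healthy-donor blood drawn by venipuncture into sodium citrate (11 mM final in blood), then platelet rich plasma prepared. Collagen-induced aggregation measured by light transmission aggregometry, either in an aggregometer or in an in-house 96-well plate format.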

Sequence of Phosphatidylinositol 4,5-bisphosphate 3-kinase catalytic subunit alpha isoform (P42336 whole entry, canonical isoform): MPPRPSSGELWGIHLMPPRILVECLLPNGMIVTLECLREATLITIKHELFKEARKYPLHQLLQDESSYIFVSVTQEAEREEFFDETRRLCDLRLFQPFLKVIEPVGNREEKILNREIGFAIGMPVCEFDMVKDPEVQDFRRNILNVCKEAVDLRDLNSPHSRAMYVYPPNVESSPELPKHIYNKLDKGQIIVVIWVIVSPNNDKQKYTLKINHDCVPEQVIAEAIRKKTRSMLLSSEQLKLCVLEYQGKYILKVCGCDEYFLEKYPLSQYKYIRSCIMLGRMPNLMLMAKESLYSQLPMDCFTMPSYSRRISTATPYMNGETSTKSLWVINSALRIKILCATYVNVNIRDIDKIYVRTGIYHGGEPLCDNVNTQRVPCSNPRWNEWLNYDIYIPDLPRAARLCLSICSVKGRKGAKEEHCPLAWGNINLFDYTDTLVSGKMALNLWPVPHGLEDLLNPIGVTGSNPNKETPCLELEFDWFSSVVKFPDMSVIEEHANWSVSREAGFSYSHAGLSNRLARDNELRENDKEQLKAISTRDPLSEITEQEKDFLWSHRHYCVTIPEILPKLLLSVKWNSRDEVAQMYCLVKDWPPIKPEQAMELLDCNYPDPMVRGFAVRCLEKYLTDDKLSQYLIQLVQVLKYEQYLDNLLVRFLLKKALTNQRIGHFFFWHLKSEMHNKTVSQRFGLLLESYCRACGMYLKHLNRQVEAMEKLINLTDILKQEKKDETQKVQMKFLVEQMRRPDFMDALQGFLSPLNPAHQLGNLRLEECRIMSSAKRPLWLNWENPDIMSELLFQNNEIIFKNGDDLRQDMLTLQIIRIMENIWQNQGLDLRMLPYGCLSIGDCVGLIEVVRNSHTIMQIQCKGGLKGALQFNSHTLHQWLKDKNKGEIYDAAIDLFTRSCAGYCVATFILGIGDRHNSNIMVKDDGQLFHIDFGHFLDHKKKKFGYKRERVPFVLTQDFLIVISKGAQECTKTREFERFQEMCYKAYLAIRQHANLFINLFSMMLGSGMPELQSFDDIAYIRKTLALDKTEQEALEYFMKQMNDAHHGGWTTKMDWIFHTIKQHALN

pIC50 [1]: 4.57
logD [2]: 1.9
solubility [3]: 100 µM (≈ 39.4 µg/mL)
pIC50 [5]: 7.42
fraction unbound at 18 h [6]: 0.3
pIC50 [7]: 4.01
half-life at 2 µM [8]: > 2.88 h
Ratio IC50 (Homo sapiens): > 700
clearance [10]: 18 mL/min/kg
pIC50 [11]: 6.40
Compound: C[C@H]1CN(c2cc(N(CCO)Cc3cccc4ccccc34)[nH]c(=O)n2)CCO1
Activity (Canis familiaris): 14.8 µM
inhibition (INH) [4]: Not Active
Activity (Rattus norvegicus): Non-toxic
Activity [9]: Non-toxic

Reference: ChEMBL document CHEMBL2163325, “Discovery of phosphoinositide 3-kinases (PI3K) p110β isoform inhibitor 4-[2-hydroxyethyl(1-naphthylmethyl)amino]-6-[(2S)-2-methylmorpholin-4-yl]-1H-pyrimidin-2-one, an effective antithrombotic agent without associated bleeding and insulin resistance” (Bioorg Med Chem Lett, 2012)
